Assay results taken from ChEMBL document CHEMBL2346589, “Fragment-based drug discovery of 2-thiazolidinones as inhibitors of the histone reader BRD4 bromodomain” (J Med Chem, 2013).
One block for each compound: values may come before it.

Tests used:
[1] = target: T1, Bromodomain-containing protein 4 (Homo sapiens, UniProt O60885); test: Displacement of FITC-labeled (+)-JQ1 from bromodomain BRD4(1) (unknown origin) expressed in Escherichia coli BL21(DE3) after 4 hrs by fluorescence anisotropy assay
Outline: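 BRD4(1), His6-tagged, expressed in E. coli BL21(DE3) codon plus RIL, Ni-NTA purified, tag removed with TEV, then gel filtration. Varied compound concentrations, DMSO 5‰ final. 4 h equilibration in the dark at room temperature. IC50 from two independent experiments.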

[2] = target: CYP3A4 (Homo sapiens, UniProt P08684); test: Inhibition of CYP3A4 (unknown origin)-mediated midazolam metabolite conversion at 10 uM after 20 mins relative to control; assay type: ADME; conditions: probe midazolam
Chain of CYP3A4 (P08684 whole entry): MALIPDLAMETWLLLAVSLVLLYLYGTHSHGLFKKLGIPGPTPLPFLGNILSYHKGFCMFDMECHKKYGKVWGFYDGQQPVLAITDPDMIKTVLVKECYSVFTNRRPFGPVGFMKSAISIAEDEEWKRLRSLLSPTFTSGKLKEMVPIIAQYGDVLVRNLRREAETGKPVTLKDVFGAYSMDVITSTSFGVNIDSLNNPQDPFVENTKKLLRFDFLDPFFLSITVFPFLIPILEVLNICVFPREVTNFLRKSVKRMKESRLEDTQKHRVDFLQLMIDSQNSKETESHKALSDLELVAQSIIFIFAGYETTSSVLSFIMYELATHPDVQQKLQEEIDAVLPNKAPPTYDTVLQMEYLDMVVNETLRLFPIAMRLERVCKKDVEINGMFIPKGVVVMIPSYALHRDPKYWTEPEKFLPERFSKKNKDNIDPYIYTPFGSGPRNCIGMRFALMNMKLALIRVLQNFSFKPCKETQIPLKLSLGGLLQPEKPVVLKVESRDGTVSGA
Outline: (§1)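 Human liver microsomes at 0.2 mg/mL in 100 mM phosphate pH 7.4 with 1 mM NADPH. Probe cocktail: midazolam 10 μM, dextromethorphan 10 μM, diclofenac 20 μM, phenacetin 100 μM, mephenytoin 100 μM. Test compound at 10 μM; PBS as negative control. 5 min preincubation at 37 °C, then 20 min reaction started with an NADPH-generating system. Metabolite formation expressed relative to PBS.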

[3] = Intrinsic clearance in mouse liver microsomes at 1 uM after 5 mins by LC/MS/MS analysis; assay type: ADME, Microsome; conditions: read-out: CLH
[4] = Intrinsic clearance in human liver microsomes at 1 uM after 5 mins by LC/MS/MS analysis; assay type: ADME, Microsome; conditions: read-out: CLH
Outline: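 Liver microsomes at 0.5 mg/mL with 1 μM compound in 0.1 M phosphate pH 7.4, 1 mM EDTA, 5 mM MgCl2. Preincubated 5 min at 37 °C, then started with 1 mM NADPH. Sampled at 0, 5, 10 and 30 min, quenched with cold acetonitrile. Parent remaining measured by LC/MS/MS.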

[5] = target: CYP2C9 (Homo sapiens, UniProt P11712); test: Inhibition of CYP2C9 (unknown origin)-mediated diclofenac metabolite conversion at 10 uM after 20 mins relative to control; assay type: ADME; conditions: probe diclofenac; outline: as §1
Chain of CYP2C9 (P11712 whole entry): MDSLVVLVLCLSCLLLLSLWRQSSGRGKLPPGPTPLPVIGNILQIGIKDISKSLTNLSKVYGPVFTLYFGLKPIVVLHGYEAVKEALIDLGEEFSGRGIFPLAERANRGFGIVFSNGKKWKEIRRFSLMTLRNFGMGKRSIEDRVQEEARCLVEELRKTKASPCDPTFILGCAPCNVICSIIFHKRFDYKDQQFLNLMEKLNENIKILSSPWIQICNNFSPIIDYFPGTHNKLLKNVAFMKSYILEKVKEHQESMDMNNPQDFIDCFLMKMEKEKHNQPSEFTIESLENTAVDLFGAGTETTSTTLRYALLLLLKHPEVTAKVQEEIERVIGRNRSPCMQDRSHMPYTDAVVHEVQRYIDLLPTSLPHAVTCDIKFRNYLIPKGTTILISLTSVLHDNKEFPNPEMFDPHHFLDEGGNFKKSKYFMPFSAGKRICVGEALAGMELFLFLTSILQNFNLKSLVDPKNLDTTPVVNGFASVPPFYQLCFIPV

[6] = target: CYP2D6 (Homo sapiens, UniProt P10635); test: Inhibition of CYP2D6 (unknown origin)-mediated dextromethorphan metabolite conversion at 10 uM after 20 mins relative to control; assay type: ADME; conditions: probe dextromethorphan; outline: as §1
Chain of CYP2D6 (P10635 whole entry): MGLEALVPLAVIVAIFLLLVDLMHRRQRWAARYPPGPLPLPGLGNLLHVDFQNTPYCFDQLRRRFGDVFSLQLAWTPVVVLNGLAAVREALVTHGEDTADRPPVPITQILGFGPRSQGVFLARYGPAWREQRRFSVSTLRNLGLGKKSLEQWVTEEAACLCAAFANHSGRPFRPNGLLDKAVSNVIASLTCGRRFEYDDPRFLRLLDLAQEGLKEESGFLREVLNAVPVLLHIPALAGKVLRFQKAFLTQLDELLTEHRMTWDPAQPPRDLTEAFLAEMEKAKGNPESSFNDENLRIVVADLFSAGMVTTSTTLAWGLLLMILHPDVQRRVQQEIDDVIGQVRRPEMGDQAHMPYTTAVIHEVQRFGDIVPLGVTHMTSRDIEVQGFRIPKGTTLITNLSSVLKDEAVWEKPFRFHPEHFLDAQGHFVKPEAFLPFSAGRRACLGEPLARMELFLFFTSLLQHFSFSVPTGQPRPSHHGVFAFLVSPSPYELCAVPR

[7] = target: CYP2C19 (Homo sapiens, UniProt P33261); test: Inhibition of CYP2C19 (unknown origin)-mediated mephenytoin metabolite conversion at 10 uM after 20 mins relative to control; assay type: ADME; conditions: probe mephenytoin; outline: as §1
Chain of CYP2C19 (P33261 whole entry): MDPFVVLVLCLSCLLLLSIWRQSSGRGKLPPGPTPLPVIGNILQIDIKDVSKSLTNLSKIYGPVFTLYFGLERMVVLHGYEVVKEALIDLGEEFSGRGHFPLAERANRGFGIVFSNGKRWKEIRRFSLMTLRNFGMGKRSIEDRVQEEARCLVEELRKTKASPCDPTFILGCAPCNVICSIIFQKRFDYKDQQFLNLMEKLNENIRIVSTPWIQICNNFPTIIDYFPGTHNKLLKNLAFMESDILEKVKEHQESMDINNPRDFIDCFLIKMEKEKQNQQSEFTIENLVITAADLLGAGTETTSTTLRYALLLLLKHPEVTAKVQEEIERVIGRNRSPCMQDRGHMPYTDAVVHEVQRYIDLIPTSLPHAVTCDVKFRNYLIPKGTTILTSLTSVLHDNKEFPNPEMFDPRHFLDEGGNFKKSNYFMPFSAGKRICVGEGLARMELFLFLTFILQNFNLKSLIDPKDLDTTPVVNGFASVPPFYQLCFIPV

[8] = target: T2, CYP1A2 (Homo sapiens, UniProt P05177); test: Inhibition of CYP1A2 (unknown origin)-mediated phenacetin metabolite conversion at 10 uM after 20 mins relative to control; assay type: ADME; conditions: probe phenacetin; outline: as §1
T2 sequence (P05177 whole entry): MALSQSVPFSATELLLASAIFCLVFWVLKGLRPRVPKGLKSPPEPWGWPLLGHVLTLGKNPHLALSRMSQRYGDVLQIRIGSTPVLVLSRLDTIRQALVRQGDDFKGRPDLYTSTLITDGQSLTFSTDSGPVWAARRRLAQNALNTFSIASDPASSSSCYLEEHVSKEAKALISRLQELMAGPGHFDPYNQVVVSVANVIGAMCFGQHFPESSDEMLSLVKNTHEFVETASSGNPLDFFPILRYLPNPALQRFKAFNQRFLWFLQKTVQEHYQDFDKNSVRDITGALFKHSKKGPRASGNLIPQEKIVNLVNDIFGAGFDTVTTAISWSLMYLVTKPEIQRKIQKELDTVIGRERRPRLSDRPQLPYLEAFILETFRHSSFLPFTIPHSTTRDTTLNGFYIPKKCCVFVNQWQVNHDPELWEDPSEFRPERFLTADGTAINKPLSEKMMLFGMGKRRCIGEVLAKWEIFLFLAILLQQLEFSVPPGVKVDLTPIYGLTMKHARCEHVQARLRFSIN

[9] = target: T1, Bromodomain-containing protein 4; test: Inhibition of bromodomain BRD4-mediated c-myc mRNA expression in human HT-29 cells at 10 uM after 24 hrs by RT-qPCR analysis relative to control; assay type: cell-based
Outline: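 HT-29 cells (McCoy's 5A, 10% FBS, 37 °C, 5% CO2) seeded in six-well plates overnight, then exposed 24 h to compound at 10 μM final (DMSO stock diluted in saline). Total RNA extracted with Trizol, reverse-transcribed, and quantified by RT-qPCR. c-myc levels normalised to β-actin and expressed relative to untreated control. Three independent experiments, mean ± SD.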

[10] = tested on: HT-29; test: Growth inhibition of human HT-29 cells after 72 hrs by sulforhodamine B assay; assay type: functional; conditions: HT-29, 72 h
Outline: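 HT-29 cells in McCoy's 5A with 10% FBS at 37 °C, 5% CO2. DMSO stocks (0.01 mol/L) diluted in normal saline. Graded concentrations applied in triplicate for 72 h, then SRB staining with A560 read-out. Inhibition rate from A560 treated/control. GI50 from four independent experiments, mean ± SD.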

[11] = target: T1, Bromodomain-containing protein 4; test: Displacement of FITC-labeled (+)-JQ1 from bromodomain BRD4(1) (unknown origin) expressed in Escherichia coli BL21(DE3) at 50 uM after 4 hrs by fluorescence anisotropy assay relative to control
Outline: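 Same BRD4(1) fluorescence anisotropy competition set-up: 45 nM protein, 5 nM FITC-(+)-JQ1 tracer, HEPES pH 7.4/CHAPS buffer, 4 h in the dark at room temperature, ex 485/em 530 nm. Single ligand concentration of 50 μM, reported as percent inhibition.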

SMILES: Nc1cc(N)cc(-c2csc(=O)[nH]2)c1
IC50 [1]: 50.7 µM

SMILES: Nc1ccc(-c2csc(=O)[nH]2)cc1O
IC50 [1]: 23.8 µM

SMILES: O=c1[nH]c(-c2cccc(NS(=O)(=O)c3cccnc3)c2)cs1
IC50 [1]: 10 µM

SMILES: O=C(Cc1ccccc1)Nc1cccc(-c2csc(=O)[nH]2)c1
inhibition [11]: 45.6%

SMILES: O=c1[nH]c(-c2cccc(NS(=O)(=O)c3cccc4cccnc34)c2)cs1
inhibition [11]: 45.7%

SMILES: O=C(Nc1cc(NS(=O)(=O)c2cccs2)cc(-c2csc(=O)[nH]2)c1)c1cccs1
inhibition at 20 min, 10 µM [2]: 8%
microsomal CLint at 1 µM [3]: 52 µL/min/mg
microsomal CLint at 1 µM [4]: 18 µL/min/mg
inhibition at 20 min, 10 µM [5]: 41%
inhibition at 20 min, 10 µM [6]: 20%
inhibition at 20 min, 10 µM [7]: 39%
inhibition at 20 min, 10 µM [8]: 29%

SMILES: O=c1[nH]c(-c2ccc(NS(=O)(=O)c3cccs3)cc2)cs1
inhibition [11]: 38.6%

SMILES: O=c1[nH]c(-c2cccc(Cl)c2)cs1
IC50 [1]: 24 µM

SMILES: COc1ccc(S(=O)(=O)Nc2cccc(-c3csc(=O)[nH]3)c2)cc1
IC50 [1]: 4.4 µM

SMILES: O=c1[nH]c(-c2cccc(NCCc3ccccc3)c2)cs1
IC50 [1]: 22.8 µM

SMILES: Nc1ccc(-c2csc(=O)[nH]2)cc1
IC50 [1]: 51 µM

SMILES: O=C(Nc1cc(-c2csc(=O)[nH]2)ccc1NS(=O)(=O)Cc1ccccc1)C1CCCC1
inhibition [11]: 20.2%

SMILES: Nc1cccc(-c2csc(=O)[nH]2)c1
IC50 [1]: 42 µM

Other lines, results leading:

IC50 [1]: 3.3 µM
SMILES: O=c1[nH]c(-c2ccc(NS(=O)(=O)c3cccs3)c(O)c2)cs1

IC50 [1]: 2.4 µM
SMILES: CCCC(=O)Nc1cc(-c2csc(=O)[nH]2)ccc1NS(=O)(=O)c1cccs1

IC50 [1]: 0.57 µM
SMILES: O=C(CCc1ccccc1)Nc1cc(NS(=O)(=O)c2cccs2)cc(-c2csc(=O)[nH]2)c1

IC50 [1]: 2.2 µM
SMILES: O=C(CCC1CCCCC1)Nc1cc(NS(=O)(=O)c2cccs2)cc(-c2csc(=O)[nH]2)c1

inhibition at 20 min, 10 µM [2]: 17%
microsomal CLint at 1 µM [3]: 120 µL/min/mg
microsomal CLint at 1 µM [4]: 24 µL/min/mg
inhibition at 20 min, 10 µM [5]: 34%
inhibition at 20 min, 10 µM [6]: 22%
inhibition at 20 min, 10 µM [7]: 36%
inhibition at 20 min, 10 µM [8]: 16%
IC50 [1]: 4.1 µM
SMILES: O=c1[nH]c(-c2cccc(NS(=O)(=O)c3cccs3)c2)cs1

inhibition [9]: > 50%
GI50 [10]: 37.3 µM
IC50 [1]: 2.6 µM
SMILES: Nc1cc(NS(=O)(=O)c2cccs2)cc(-c2csc(=O)[nH]2)c1

IC50 [1]: 3.5 µM
SMILES: O=C(Cc1ccccc1)Nc1cc(-c2csc(=O)[nH]2)ccc1NS(=O)(=O)c1cccs1

IC50 [1]: 4.1 µM
SMILES: O=c1[nH]c(-c2cccc(NS(=O)(=O)Cc3ccccc3)c2)cs1

IC50 [1]: 2.6 µM
SMILES: O=C(CCc1ccccc1)Nc1cc(-c2csc(=O)[nH]2)ccc1NS(=O)(=O)c1cccs1

GI50 [10]: 47.8 µM
IC50 [1]: 3.7 µM
SMILES: O=c1[nH]c(-c2cccc(NS(=O)(=O)c3ccc(F)cc3)c2)cs1

IC50 [1]: 0.79 µM
SMILES: CCCC(=O)Nc1cc(NS(=O)(=O)c2cccs2)cc(-c2csc(=O)[nH]2)c1

GI50 [10]: 63.6 µM
IC50 [1]: 2.5 µM
SMILES: O=C(Nc1cc(-c2csc(=O)[nH]2)ccc1NS(=O)(=O)c1cccs1)C1CCCC1

inhibition [9]: > 50%
GI50 [10]: 22.5 µM
IC50 [1]: 0.8 µM
SMILES: Cc1noc(C)c1-c1ccccc1
